Here are results for 15 molecules from ChEMBL document CHEMBL3576784, “Azolylthioacetamide: A Highly Promising Scaffold for the Development of Metallo-β-lactamase Inhibitors” (ACS Med Chem Lett, 2015).

The target in this test is Beta-lactamase (Aeromonas veronii, UniProt O31272). Kind of test: Inhibition of Aeromonas veronii metallo-beta-lactamase ImiS expressed in Escherichia coli BL21(DE3) using imipenem substrate pre-incubated for 30 mins by Lineweaver-Burk plot method. In a few lines:
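Purified enzyme; initial rates of imipenem hydrolysis followed by UV spectrophotometry (262 or 300 nm) in 50 mM Tris pH 7.0, 25 °C. Substrate 24–140 μM, inhibitor 0–10 μM. Rates in triplicate and averaged. Inhibition mode from Lineweaver–Burk plots. Ki from fits of initial velocity vs substrate concentration at each inhibitor level.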

Bounds are passed on as bounds.

Sequence of Beta-lactamase (O31272 whole entry): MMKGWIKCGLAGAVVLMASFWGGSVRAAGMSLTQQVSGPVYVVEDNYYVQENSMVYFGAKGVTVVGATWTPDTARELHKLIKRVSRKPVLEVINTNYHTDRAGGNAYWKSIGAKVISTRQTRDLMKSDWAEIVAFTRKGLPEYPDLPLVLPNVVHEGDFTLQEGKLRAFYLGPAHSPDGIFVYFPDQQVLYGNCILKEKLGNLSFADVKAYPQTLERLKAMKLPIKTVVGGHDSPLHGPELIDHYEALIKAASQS

A word on the Ki: it is a dissociation constant, usually derived from enzyme kinetics or from competition with a known ligand. For the molecule `O=C(CSc1nnc(-c2ccccc2C(=O)O)[nH]1)Nc1ccccc1`, where the note is “read-out: Ki”, the Ki stood at 1.8 µM. On to `O=C(CSc1nnc(-c2ccccc2C(=O)O)[nH]1)Nc1nc2ccccc2[nH]1`, for which the inhibition constant (Ki) (read-out: Ki) stood at 3.6 µM. Still for that read-out and setting: the same measure for `O=C(CSc1nnc(-c2ccccc2C(=O)O)[nH]1)Nc1nc2ccccc2s1`: 1.2 µM; for `O=C(CSc1nnc(-c2ccccc2C(=O)O)[nH]1)Nc1ccc(Cl)cc1`: 1.4 µM. Still for that read-out and setting: the same measure for `O=C(CSc1nnc(-c2ccccc2C(=O)O)[nH]1)Nc1ccc([N+](=O)[O-])cc1`: 2.2 µM. For the molecule `O=C(CSc1nnc(-c2ccccc2C(=O)O)[nH]1)NCc1ccccc1`, the Ki entry is “Not Active”. Regarding `O=C(CSc1nnc(-c2ccccc2C(=O)O)[nH]1)Nc1ccccc1Cl`, the Ki (read-out: Ki) was 2.3 µM.

Turning to `O=C(CSc1nnc(-c2ccccc2C(=O)O)[nH]1)Nc1cccc(Cl)c1`, the Ki (read-out: Ki) stood at 2.4 µM. Regarding `O=C(CSc1nnc(-c2ccccc2C(=O)O)[nH]1)Nc1ccccc1[N+](=O)[O-]`, the inhibition constant Ki (read-out: Ki) was found to be 2.7 µM. Take `O=C(CSc1nnc(-c2ccccc2C(=O)O)[nH]1)Nc1cccc([N+](=O)[O-])c1`: the Ki (read-out: Ki) stood at 1.9 µM.

As to `O=C(O)CCc1nnc(SCC(=O)Nc2ccccc2)[nH]1`, the Ki (read-out: Ki) is above 5000 µM. On the same count and under the same terms, the same measure for `O=C(O)CCc1nnc(SCC(=O)Nc2nc3ccccc3[nH]2)[nH]1`: above 2500 µM. As for `O=C(O)CCc1nnc(SCC(=O)Nc2nc3ccccc3s2)[nH]1`, the Ki result was “Not Active”. `O=C(O)CCc1nnc(SCC(=O)Nc2ccc(Cl)cc2)[nH]1`: the Ki (read-out: Ki) is above 5000 µM. As for `O=C(O)CCCc1nnc(SCC(=O)Nc2nc3ccccc3[nH]2)[nH]1`, the inhibitory constant (Ki) result is given as “Not Active”.
